Active and inactive are the calls of the source. No cut-off for these calls is given here.
Key:
Mus musculus [1] = test: In vivo inhibition of RET isoform 9 C634R mutant transfected in mouse NIH/3T3 cells implanted BALB/c nu/nu mouse assessed as reduction in RET phosphorylation at Y905 residue in tumor at 1 mg/kg, po administered once daily via gavage for 3 days measured 3 hrs post-last dose by Western blot analysis; format: functional, organism-based
[2] = molecular target: T1, Coiled-coil domain-containing protein 6/Tyrosine-protein kinase receptor RET (Homo sapiens) (UniProt P07949+Q16204); test: Inhibition of CCDC6/RET in human TPC1 cells assessed as reduction in RET phosphorylation at Y1062 residue at 0.3 to 30 nM measured after 2 hrs by Western blot analysis; format: cell-based
T1 sequence (P07949 29-1114 limits assumed): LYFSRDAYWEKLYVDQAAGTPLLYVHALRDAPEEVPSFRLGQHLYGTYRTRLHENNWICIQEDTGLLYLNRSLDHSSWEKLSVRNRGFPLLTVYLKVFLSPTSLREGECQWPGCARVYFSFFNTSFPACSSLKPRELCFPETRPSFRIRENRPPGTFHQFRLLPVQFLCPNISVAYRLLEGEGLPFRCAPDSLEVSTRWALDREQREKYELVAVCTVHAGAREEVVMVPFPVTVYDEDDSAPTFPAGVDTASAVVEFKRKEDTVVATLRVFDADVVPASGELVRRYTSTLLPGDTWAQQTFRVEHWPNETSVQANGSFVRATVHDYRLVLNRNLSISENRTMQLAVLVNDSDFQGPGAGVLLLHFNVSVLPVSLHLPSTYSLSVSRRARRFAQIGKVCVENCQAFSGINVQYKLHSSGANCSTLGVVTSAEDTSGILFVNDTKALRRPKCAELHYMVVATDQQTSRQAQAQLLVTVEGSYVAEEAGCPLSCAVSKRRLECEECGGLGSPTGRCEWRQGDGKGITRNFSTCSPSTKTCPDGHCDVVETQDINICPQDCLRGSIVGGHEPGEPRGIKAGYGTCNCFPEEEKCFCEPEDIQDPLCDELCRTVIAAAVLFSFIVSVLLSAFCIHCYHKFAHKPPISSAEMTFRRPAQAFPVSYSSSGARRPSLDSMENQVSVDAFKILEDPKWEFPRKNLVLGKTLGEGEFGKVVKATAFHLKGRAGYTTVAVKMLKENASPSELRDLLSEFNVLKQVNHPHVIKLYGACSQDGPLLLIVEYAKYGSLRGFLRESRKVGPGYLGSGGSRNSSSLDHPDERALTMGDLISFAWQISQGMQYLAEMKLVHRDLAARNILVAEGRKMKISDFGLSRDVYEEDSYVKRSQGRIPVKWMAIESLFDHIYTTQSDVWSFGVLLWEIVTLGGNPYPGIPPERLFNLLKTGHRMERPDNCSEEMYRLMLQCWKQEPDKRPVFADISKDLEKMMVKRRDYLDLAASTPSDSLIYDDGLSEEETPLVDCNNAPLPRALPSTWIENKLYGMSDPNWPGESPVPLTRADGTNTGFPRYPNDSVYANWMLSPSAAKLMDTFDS
T1 sequence (Q16204 2-474 partner limits assumed): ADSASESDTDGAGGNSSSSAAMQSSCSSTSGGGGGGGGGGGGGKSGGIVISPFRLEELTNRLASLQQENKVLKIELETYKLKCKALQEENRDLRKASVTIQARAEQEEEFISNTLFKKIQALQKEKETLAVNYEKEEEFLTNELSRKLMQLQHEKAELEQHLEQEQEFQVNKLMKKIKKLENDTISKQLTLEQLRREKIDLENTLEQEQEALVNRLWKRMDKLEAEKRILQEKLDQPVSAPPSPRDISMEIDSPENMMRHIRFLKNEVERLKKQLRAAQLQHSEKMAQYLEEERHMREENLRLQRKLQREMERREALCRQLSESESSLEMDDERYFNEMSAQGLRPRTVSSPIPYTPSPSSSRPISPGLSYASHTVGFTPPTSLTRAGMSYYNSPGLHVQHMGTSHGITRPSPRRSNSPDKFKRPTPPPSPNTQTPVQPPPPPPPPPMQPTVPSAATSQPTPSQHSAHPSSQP

Mus musculus [3] = test: In vivo inhibition of RET isoform 9 C634Y mutant transfected in mouse NIH/3T3 cells implanted BALB/c nu/nu mouse assessed as reduction in SHC phosphorylation at 3 mg/kg, po administered once daily via gavage for 2 days measured 3 hrs post-last dose by Western blot analysis
[4] = tested on: Proto-oncogene tyrosine-protein kinase receptor Ret (Homo sapiens), P07949 [A883F]; test: Inhibition of RET isoform 9 A883F mutant (unknown origin) expressed in rat Rat1 assessed as reduction in RET phosphorylation at Y905 residue at 1 to 100 nM measured after 2 hrs by Western blot analysis; format: cell-based
Sequence of Proto-oncogene tyrosine-protein kinase receptor Ret (Homo sapiens), P07949 [A883F] (P07949 whole entry A883F, canonical isoform): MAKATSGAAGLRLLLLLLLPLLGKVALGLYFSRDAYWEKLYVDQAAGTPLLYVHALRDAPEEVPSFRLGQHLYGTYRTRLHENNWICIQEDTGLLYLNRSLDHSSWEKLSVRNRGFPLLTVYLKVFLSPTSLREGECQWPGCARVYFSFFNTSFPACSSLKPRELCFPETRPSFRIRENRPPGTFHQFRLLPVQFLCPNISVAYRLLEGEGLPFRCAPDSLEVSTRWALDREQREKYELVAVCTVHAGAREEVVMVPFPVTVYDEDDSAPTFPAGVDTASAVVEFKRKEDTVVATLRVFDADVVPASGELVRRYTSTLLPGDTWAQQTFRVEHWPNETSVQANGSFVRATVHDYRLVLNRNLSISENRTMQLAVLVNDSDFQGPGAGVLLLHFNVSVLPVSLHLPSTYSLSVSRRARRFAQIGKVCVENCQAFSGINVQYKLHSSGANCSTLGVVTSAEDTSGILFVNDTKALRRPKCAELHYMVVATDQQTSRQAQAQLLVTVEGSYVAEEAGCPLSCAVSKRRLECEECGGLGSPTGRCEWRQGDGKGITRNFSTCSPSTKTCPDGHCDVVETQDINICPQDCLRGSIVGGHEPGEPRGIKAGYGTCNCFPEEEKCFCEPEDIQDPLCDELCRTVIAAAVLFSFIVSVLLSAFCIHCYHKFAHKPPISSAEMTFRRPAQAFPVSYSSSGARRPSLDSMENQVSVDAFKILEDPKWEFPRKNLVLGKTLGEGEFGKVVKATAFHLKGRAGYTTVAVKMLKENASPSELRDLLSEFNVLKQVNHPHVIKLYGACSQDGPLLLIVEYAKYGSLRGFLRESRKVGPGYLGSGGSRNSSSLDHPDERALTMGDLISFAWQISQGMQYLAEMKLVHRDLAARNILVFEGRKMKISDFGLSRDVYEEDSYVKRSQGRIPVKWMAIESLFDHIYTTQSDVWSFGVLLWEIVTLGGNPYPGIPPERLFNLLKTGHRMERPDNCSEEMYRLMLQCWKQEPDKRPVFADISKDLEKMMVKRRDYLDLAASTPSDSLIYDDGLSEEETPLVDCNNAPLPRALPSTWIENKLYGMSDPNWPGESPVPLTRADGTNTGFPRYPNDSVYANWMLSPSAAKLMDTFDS
Summary of the method: (§1)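 Serum-starved RAT1 (RET point mutants) or NIH3T3 (RET rearrangements) cells expressing short RET-9 isoform, treated 2 h; 50 μg total lysate immunoblotted with anti-phospho-Y1062 and anti-phospho-Y905 RET antibodies, normalized to total RET; ECL detection. Compound from 50 mM DMSO stock diluted in growth medium.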

[5] = tested on: Proto-oncogene tyrosine-protein kinase receptor Ret (Homo sapiens), P07949 [C634R]; test: Inhibition of RET […] C634R mutant (unknown origin) expressed in mouse BAF3 cells assessed as reduction in RET phosphorylation at Y1062 residue at 0.3 to 30 nM measured after 2 hrs by Western blot analysis; format: cell-based
Sequence of Proto-oncogene tyrosine-protein kinase receptor Ret (Homo sapiens), P07949 [C634R] (P07949 whole entry C634R, canonical isoform): as the sequence (P07949 whole entry A883F, canonical isoform) above, with C634R, F883A counted along it
Summary of the method: (§2)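 Ba/F3 cells stably expressing long-isoform RET-51 mutants (electroporation), cultured in RPMI/10% FCS without IL-3; RET phosphorylation read by Western blot with anti-phospho-Y905 and anti-phospho-Y1062 antibodies, ECL detection.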

[6] = tested on: GTPase HRas (Homo sapiens), P01112 [G12V]; test: Inhibition of HRAS G12V mutant (unknown origin) expressed in mouse NIH/3T3 cells assessed as reduction in cell proliferation up to 100 nM supplemented with fresh medium containing compound for every 2 to 3 days measured at 2 days interval during compound dosing; format: cell-based
Sequence of GTPase HRas (Homo sapiens), P01112 [G12V] (P01112 whole entry G12V): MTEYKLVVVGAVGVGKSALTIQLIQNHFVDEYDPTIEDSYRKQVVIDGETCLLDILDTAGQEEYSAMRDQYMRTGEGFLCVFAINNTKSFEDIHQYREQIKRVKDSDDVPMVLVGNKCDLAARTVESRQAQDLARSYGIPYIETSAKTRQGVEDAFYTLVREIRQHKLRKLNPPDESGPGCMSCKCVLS
Summary of the method: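 NIH3T3 transformants seeded 10000/well in 2% calf serum; next day drug or vehicle added, medium changed every 2–3 days; cells counted every 2 days; IC50 from curve fit of last-day counts.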

Mus musculus [7] = test: In vivo inhibition of VEGFR2 in BALB/c nu/nu mouse implanted with mouse NIH/3T3 cells harboring RET isoform 9 C634R mutant assessed as reduction in VEGFR2 phosphorylation at 3 mg/kg, po administered once daily via gavage for 3 days measured 3 hrs post-last dose by Western blot analysis; format: functional, organism-based
[8] = tested on: GTPase HRas (Homo sapiens), P01112 [G12V]; test: Inhibition of HRAS G12V mutant (unknown origin) expressed in mouse NIH/3T3 cells assessed as reduction in MAPK phosphorylation up to 100 nM measured after 2 hrs by Western blot analysis; format: cell-based
A549 = test: Cytotoxicity against RET deficient human A549 cells supplemented with fresh medium containing compound for every 2 to 3 days measured during compound dosing; format: functional, cell-based
Summary of the method: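 Human RET-negative lines were seeded in six-well plates at 10000 cells/well, in 5% FCS (Nthy-ori-3-1) or 10% FCS (BCPAP, 8505-C, CALU-1, A549, PC-9). Drug or vehicle was added the day after plating, with medium changed every 2–3 days. Cells were counted every 2–3 days. IC50 was fitted from the last day of the growth curves.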

BaF3 = test: Inhibition of NCOA4/RET […] (unknown origin) expressed in mouse BAF3 cells assessed as reduction in RET phosphorylation at Y905 residue at 0.3 to 30 nM measured after 2 hrs by Western blot analysis; format: cell-based; conditions: Homo sapiens; summary of the method: as §2
Mus musculus [9] = test: In vivo inhibition of RET isoform 9 C634Y mutant transfected in mouse NIH/3T3 cells implanted BALB/c nu/nu mouse assessed as reduction in SHC phosphorylation in tumor at 1 mg/kg, po administered once daily via gavage for 3 days measured 3 hrs post-last dose by Western blot analysis
[10] = molecular target: T1, Coiled-coil domain-containing protein 6/Tyrosine-protein kinase receptor RET (Homo sapiens); test: Inhibition of CCDC6/RET in human LC2/ad cells assessed as reduction in RET phosphorylation at Y1062 residue at 0.3 to 30 nM measured after 2 hrs by Western blot analysis; format: cell-based
[11] = tested on: Proto-oncogene tyrosine-protein kinase receptor Ret (Homo sapiens), P07949 [C634R]; test: Inhibition of RET isoform 9 C634R mutant (unknown origin) expressed in rat Rat1 assessed as reduction in RET phosphorylation at Y905 residue at 3 nM measured after 2 hrs by Western blot analysis; format: cell-based
Summary of the method: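 RAT1 fibroblasts expressing RET-9 C634R, serum-starved, treated 2 h with 0.1–10.0 nM; 50 μg lysate blotted for RET pY905 and pY1062, normalized to total RET; ECL detection.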

[12] = molecular target: Vascular endothelial growth factor receptor 2 (Homo sapiens, UniProt P35968); test: Inhibition of recombinant human VEGFR2 expressed in HEK293 cells assessed as reduction in VEGFA-induced VEGFR2 autophosphorylation at 1 to 10 nM preincubated for 2 hrs followed by VEGFA-stimulation and measured after 15 mins by Western blot analysis; format: cell-based
Sequence of Vascular endothelial growth factor receptor 2 (P35968 whole entry): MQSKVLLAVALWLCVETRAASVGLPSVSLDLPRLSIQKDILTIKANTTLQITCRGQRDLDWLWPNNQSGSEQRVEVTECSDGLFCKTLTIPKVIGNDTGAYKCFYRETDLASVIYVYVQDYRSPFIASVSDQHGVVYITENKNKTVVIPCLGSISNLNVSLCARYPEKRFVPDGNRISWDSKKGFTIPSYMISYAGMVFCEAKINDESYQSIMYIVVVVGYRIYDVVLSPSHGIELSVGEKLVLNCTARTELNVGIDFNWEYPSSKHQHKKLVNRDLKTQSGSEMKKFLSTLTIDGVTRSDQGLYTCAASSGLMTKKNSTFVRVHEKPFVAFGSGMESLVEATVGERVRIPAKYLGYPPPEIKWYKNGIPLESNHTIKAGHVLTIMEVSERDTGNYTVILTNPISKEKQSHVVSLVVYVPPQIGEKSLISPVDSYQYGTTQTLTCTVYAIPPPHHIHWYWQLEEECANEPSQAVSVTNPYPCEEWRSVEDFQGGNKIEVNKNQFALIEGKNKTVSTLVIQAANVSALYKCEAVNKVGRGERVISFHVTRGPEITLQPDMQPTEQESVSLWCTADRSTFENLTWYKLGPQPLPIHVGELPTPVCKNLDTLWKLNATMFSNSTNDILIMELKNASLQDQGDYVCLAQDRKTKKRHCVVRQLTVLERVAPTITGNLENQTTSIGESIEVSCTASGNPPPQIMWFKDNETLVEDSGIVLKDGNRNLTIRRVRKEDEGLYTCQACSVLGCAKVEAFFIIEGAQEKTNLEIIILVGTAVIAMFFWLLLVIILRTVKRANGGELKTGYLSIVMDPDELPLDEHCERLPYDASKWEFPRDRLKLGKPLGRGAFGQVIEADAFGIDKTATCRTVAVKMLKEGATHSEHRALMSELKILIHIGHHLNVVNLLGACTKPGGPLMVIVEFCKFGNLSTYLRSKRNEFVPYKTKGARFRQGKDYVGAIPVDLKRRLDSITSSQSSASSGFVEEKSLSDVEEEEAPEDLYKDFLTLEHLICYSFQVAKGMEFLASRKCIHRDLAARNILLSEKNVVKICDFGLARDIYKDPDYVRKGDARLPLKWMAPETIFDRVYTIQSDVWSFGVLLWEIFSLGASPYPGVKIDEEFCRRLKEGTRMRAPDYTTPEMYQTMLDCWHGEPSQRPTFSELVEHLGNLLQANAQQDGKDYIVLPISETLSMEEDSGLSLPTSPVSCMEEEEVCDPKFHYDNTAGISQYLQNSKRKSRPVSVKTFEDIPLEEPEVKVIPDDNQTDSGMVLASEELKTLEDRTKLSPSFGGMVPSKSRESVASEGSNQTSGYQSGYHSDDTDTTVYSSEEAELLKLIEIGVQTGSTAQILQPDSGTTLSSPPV
Summary of the method: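 HEK293 transiently transfected with human VEGFR2; 36 h post-transfection serum-starved 12 h, compound or vehicle 2 h, then VEGFA 100 ng/mL for 15 min; lysates blotted for phospho-VEGFR2, normalized to total VEGFR2.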

BCPAP = test: Effect on MAPK phosphorylation in RET deficient human BCPAP cells at 1 to 100 nM measured after 2 hrs by western blot analysis; format: cell-based
[13] = Toxicity in BALB/c nu/nu mouse assessed as change in glucose level at 10 mg/kg, po administered daily for 7 days; format: organism-based; conditions: in vivo, 168 h
[14] = tested on: Proto-oncogene tyrosine-protein kinase receptor Ret (Homo sapiens), P07949 [A883F]; test: Inhibition of RET isoform 9 A883F mutant (unknown origin) expressed in rat Rat1 assessed as reduction in RET phosphorylation at Y1062 residue at 1 to 100 nM measured after 2 hrs by Western blot analysis; format: cell-based; summary of the method: as §1
[15] = Toxicity in BALB/c nu/nu mouse assessed as change in total protein level at 10 mg/kg, po administered daily for 7 days; format: organism-based; conditions: in vivo, 168 h
[16] = tested on: Proto-oncogene tyrosine-protein kinase receptor Ret (Homo sapiens), P07949 [M918T]; test: Inhibition of RET isoform 9 M918T mutant (unknown origin) expressed in rat Rat1 assessed as reduction in RET phosphorylation at Y905 residue at 1 to 100 nM measured after 2 hrs by Western blot analysis; format: cell-based; summary of the method: as §1
Sequence of Proto-oncogene tyrosine-protein kinase receptor Ret (Homo sapiens), P07949 [M918T] (P07949 whole entry M918T, canonical isoform): as the sequence (P07949 whole entry A883F, canonical isoform) above, with F883A, M918T counted along it

inhibition [2]: Active
inhibition [4]: Active
inhibition [5]: Active
inhibition [6]: inactive
inhibition [8]: inactive
inhibition [10]: Active
inhibition [11]: 100%
inhibition [12]: Active
inhibition [14]: Active
inhibition [16]: Active
Structure (SMILES): CC(C)(C)c1cc(NC(=O)Cc2ccc(-n3cnc4cc(-c5ccc(S(C)(=O)=O)cc5)ccc43)cc2)no1
inhibition (Mus musculus [1]): Active
inhibition (Mus musculus [3]): Active
inhibition (Mus musculus [7]): Active
IC50 (A549): > 100 nM
inhibition (BaF3): Active
inhibition (Mus musculus [9]): Active
Activity (BCPAP): inactive
Activity [13]: Non-Toxic
Activity [15]: Non-Toxic

Source: ChEMBL document CHEMBL4354879, “Bioisosteric Discovery of NPA101.3, a Second-Generation RET/VEGFR2 Inhibitor Optimized for Single-Agent Polypharmacology” (J Med Chem, 2020)
